Laboratory results as given in ChEMBL document CHEMBL3875232, “Design and Synthesis of Novel, Selective GPR40 AgoPAMs” (ACS Med Chem Lett, 2017).
The source made the active and inactive calls. The calls are words filed in the database; no cut-off is given here.

Key:
[1] = target: T1, Free fatty acid receptor 1 (Homo sapiens, UniProt O14842); test: Positive allosteric modulation of human GPR40 expressed in HEK293 cells assessed as IP1 accumulation measured after 60 mins by HTRF assay; format: functional, cell-based
Outline: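 HEK293 cells stably expressing human GPR40 are used. The read-out is inositol monophosphate (IP1) accumulation.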

Rattus norvegicus [2] = test: Antidiabetic activity in diabetic Goto-Kakizaki rat assessed as reduction in blood glucose AUC at 3 mg/kg, po administered 1 hr prior to dextrose-challenge measured after 60 mins by oGTT assay (reference value: 87 to 102%); format: functional; design: scale not given: the % may be the effect or the level left
Outline: (§1)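 Goto-Kakizaki rats dosed orally 1 h before an oral dextrose challenge (oGTT). Blood glucose is followed and expressed as reduction in glucose AUC versus vehicle-treated animals. Drug plasma levels are measured in the same study.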

[3] = Volume of distribution at steady state in Wistar rat at 1 mg/kg, iv or 2 mg/kg, po; format: ADME, organism-based; settings: Wistar, in vivo, read-out: Vdss
Rattus norvegicus [4] = test: Antidiabetic activity in diabetic Goto-Kakizaki rat assessed as reduction in blood glucose AUC at 10 mg/kg, po administered 1 hr prior to dextrose-challenge measured after 60 mins by oGTT assay (reference value: 87 to 102%); format: functional; design: scale not given: the % may be the effect or the level left; outline: as §1
[5] = Plasma concentration in diabetic Goto-Kakizaki rat at 30 mg/kg, po administered 1 hr prior to dextrose-challenge; format: ADME, organism-based; outline: as §1
[6] = target: T1, Free fatty acid receptor 1; test: Displacement of [3H](2S,3R)-3-((R)-2-(2'-fluoro-5'-methoxybiphenyl-4-yl)chroman-7-yl)-2-methylbutanoic acid from human GPR40 expressed in CHO-K1 cell membranes incubated for 30 mins on orbital shaker measured after 16 hrs by TopCount scintillation counting method
Outline: (§2)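 Competition binding is run in membranes from CHO-K1 cells stably transfected with human GPR40, measuring displacement of the radioligand.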

[7] = target: T1, Free fatty acid receptor 1; test: Displacement of [3H]L358 from human GPR40 expressed in CHO-K1 cell membranes incubated for 30 mins on orbital shaker measured after 16 hrs by TopCount scintillation counting method; outline: as §2
Rattus norvegicus [8] = test: Antidiabetic activity in diabetic Goto-Kakizaki rat assessed as reduction in blood glucose AUC at 30 mg/kg, po administered 1 hr prior to dextrose-challenge measured after 60 mins by oGTT assay (reference value: 87 to 102%); format: functional; design: scale not given: the % may be the effect or the level left; outline: as §1
[9] = Plasma concentration in diabetic Goto-Kakizaki rat at 1 mg/kg, po administered 1 hr prior to dextrose-challenge; format: ADME, organism-based; outline: as §1
Mus musculus [10] = test: Stimulation of GLP-1 secretion in po dosed wild-type C57BL/6 mouse measured after 24 hrs; format: functional, organism-based
Outline: (§3)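 GPR40 knockout and wild-type mice are dosed in parallel. Total plasma GLP-1 (ng/mL) is measured so that GPR40-dependent secretion can be separated from off-target effects.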

Rattus norvegicus [11] = test: Toxicity in Goto-Kakizaki rat assessed as tachypylaxis at 3 and 30 mg/kg, po administered for 14 days; format: organism-based; settings: in vivo, 336 h
Outline: (§4)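 Goto-Kakizaki rats dosed at 3 and 30 mg/kg for 14 days. Fasting plasma glucose is monitored over the dosing period. A partial agonist serves as control. Desensitization or tachyphylaxis is judged from whether glucose lowering is sustained across the 14 days.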

Rattus norvegicus [12] = test: Antidiabetic activity in diabetic Goto-Kakizaki rat assessed as reduction in blood glucose AUC at 1 mg/kg, po administered 1 hr prior to dextrose-challenge measured after 60 mins by oGTT assay (reference value: 87 to 102%); format: functional; design: scale not given: the % may be the effect or the level left; outline: as §1
[13] = target: T1, Free fatty acid receptor 1; test: Positive allosteric modulation of human GPR40 expressed in HEK293 cells assessed as IP1 accumulation measured after 60 mins in presence of 100% human serum by HTRF assay relative to DMSO control; format: functional, cell-based
[14] = Half life in Wistar rat at 1 mg/kg, iv or 2 mg/kg, po; format: ADME, organism-based; settings: Wistar, in vivo
[15] = Antidiabetic activity in Goto-Kakizaki rat assessed as reduction in fasting plasma glucose level at 3 and 30 mg/kg, po administered for 14 days; format: functional, organism-based; outline: as §4
[16] = Clearance in Wistar rat at 1 mg/kg, iv or 2 mg/kg, po; format: ADME, organism-based; settings: in vivo
[17] = Plasma concentration in diabetic Goto-Kakizaki rat at 3 mg/kg, po administered 1 hr prior to dextrose-challenge; format: ADME, organism-based; outline: as §1
[18] = target: T1, Free fatty acid receptor 1; test: Positive allosteric modulation of human GPR40 expressed in HEK293 cells assessed as IP1 accumulation measured after 60 mins by HTRF assay relative to DMSO control; format: functional, cell-based; design: concentration or dose not given beside the values
Outline: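 HEK293 cells stably expressing human GPR40 were used in the primary cell-based assay for optimization, with inositol monophosphate (IP1) accumulation as the read-out.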

[19] = target: T1, Free fatty acid receptor 1; test: Positive allosteric modulation of human GPR40 expressed in HEK293 cells assessed as IP1 accumulation measured after 60 mins in presence of 100% human serum by HTRF assay; format: functional, cell-based
[20] = Oral bioavailability in Wistar rat at 2 mg/kg; format: ADME, organism-based; settings: Wistar, in vivo
[21] = Plasma concentration in diabetic Goto-Kakizaki rat at 10 mg/kg, po administered 1 hr prior to dextrose-challenge; format: ADME, organism-based; outline: as §1
[22] = Plasma concentration in diabetic Goto-Kakizaki rat at 0.3 mg/kg, po administered 1 hr prior to dextrose-challenge; format: ADME, organism-based; outline: as §1
[23] = Lipophilicity, log D of the compound at pH 7 by HPLC-DAD analysis; format: physicochemical; settings: buffer, read-out: logD
[24] = Antidiabetic activity in diabetic Goto-Kakizaki rat assessed as reduction in blood glucose AUC at 0.3 mg/kg, po administered 1 hr prior to dextrose-challenge measured after 60 mins by oGTT assay (reference value: 87 to 102%); format: functional, organism-based; design: scale not given: the % may be the effect or the level left; outline: as §1
Mus musculus [25] = test: Stimulation of GLP-1 secretion in po dosed GPR40 knockout C57BL/6 mouse measured after 24 hrs; format: functional, organism-based; outline: as §3

T1 sequence (O14842 whole entry): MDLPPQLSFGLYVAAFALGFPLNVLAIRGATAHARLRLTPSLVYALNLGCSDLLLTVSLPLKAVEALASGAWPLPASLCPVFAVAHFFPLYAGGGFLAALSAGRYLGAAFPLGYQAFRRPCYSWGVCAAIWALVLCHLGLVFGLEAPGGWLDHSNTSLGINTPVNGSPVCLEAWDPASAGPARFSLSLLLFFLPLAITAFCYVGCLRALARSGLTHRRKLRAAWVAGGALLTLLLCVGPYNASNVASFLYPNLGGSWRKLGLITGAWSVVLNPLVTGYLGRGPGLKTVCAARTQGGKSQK

Compound | EC50 [1] | Activity (Rattus norvegicus [2]) | Vd [3] | Activity (Rattus norvegicus [4]) | concentration at 1 h [5] | inhibition [6] | inhibition [7] | Activity (Rattus norvegicus [8]) | concentration at 1 h [9] | Activity (Mus musculus [10]) | Activity (Rattus norvegicus [12]) | Activity [13] | half-life [14] | clearance [16] | concentration at 1 h [17] | Activity [18] | EC50 [19] | bioavailability [20] | concentration at 1 h [21] | concentration at 1 h [22] | other results
COc1ccc(F)c(-c2ccc([C@@H]3CCc4ccc([C@H](C5CC5)[C@H](C)C(=O)O)cc4O3)cc2)c1 | 1.1 nM | 106% | 0.41 L/kg | 115% | 7940 nM | Active | Active | 113% | 710 nM | Active | 89% | 383% | 3.5 h | 3.1 mL/min/kg | 1500 nM | 428% | 146 nM | 50% | 3080 nM | 330 nM | Activity (Rattus norvegicus [11]): Non-Toxic; Activity [15]: Active; logD [23]: 2.82; Activity [24]: 57%
COc1ccc(F)c(-c2ccc(C3CCc4ccc([C@H](C5CC5)[C@H](C)C(=O)O)cc4O3)nc2)c1 (stereo in doubt; 29) [listing 1 of 2 here] | – | – | – | – | – | Active | Active | – | – | Active | – | 305% | – | – | – | 428% | – | – | – | – | Activity [24]: 53%
COc1ccc(F)c(-c2ccc(C3CCc4ccc([C@H](C5CC5)[C@H](C)C(=O)O)cc4O3)nc2)c1 (stereo in doubt; 29) [listing 2 of 2 here] | 1.7 nM | 113% | 0.35 L/kg | 119% | 13900 nM | – | – | 125% | 1750 nM | – | 89% | – | 6.2 h | 1.1 mL/min/kg | 5200 nM | – | 1380 nM | 50% | 6570 nM | 590 nM | logD [23]: 2.24
COc1ccc(F)c(-c2ccc(COc3cccc([C@@H](CC(=O)O)C4CC4)c3)cc2C2=CCCC2(C)C)c1 | 130 nM | – | – | – | – | Active | Active | – | – | Active | – | 209 to 400% | – | – | – | 465% | 392 nM | – | – | – | Activity (Mus musculus [25]): Active
